Assay results from the RNAGym collection of RNA variant scans (doi:10.1126/science.aae0568).
Fewer inactive variants are shown than the library holds.

B1: tRNA (parent)
chain: GUUCCGUUGGCGUAAUGGUAACGCGUCUCCCUCCUAAGGAGAAGACUGCGGGUUCGAGUCCCGUACGGAACG

Variants of: B1
Assay: yeast fitness relative to wild type (ratio to wild type); higher = fitter; tRNA-Arg(CCU), competitive growth, 37 C, YPD
Summary of the method: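 Variants of the tRNA-Arg(CCU) gene were chemically synthesised with a 3% per-site mutation rate across 69 sites and placed at the native genomic locus in Saccharomyces cerevisiae. Six parallel replicates of the pooled strains were competed in YPD at 37°C for 24 hours, and gene amplicons from the start and end populations were read by 100-nucleotide paired-end sequencing. Darwinian fitness relative to wild type was derived from changes in genotype frequencies. Genotypes required ≥ 100 starting reads, and estimates < 0.5 were set to 0.5.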

Variant | yeast fitness
A14G G18C C60A C66U | ≤ 0.5
C4G A15U A21G G48A G50C | ≤ 0.5
C11A C30G C31U U32C G52A U59C | ≤ 0.5
G51A G58A A65U | 0.713
C4U A36U A40C A65C | ≤ 0.5
C4U C5U C31G A45G | ≤ 0.5
C4U A15C C34A G63C | ≤ 0.5
U19A A20C A21G C30G A43G C55G | ≤ 0.5
G12A U47C C49A A57U | 0.53
C22A C24G U53A | ≤ 0.5
C11U U13G U19A C22G G25A A65C | ≤ 0.5
U53A A69C | 0.622
U19C A20C C31G A70C | ≤ 0.5
C4A U8C C24G G44C G68U | ≤ 0.5
A14G A21U U47G C49G G56C | ≤ 0.5
G10A U26G A65U | ≤ 0.5
A20U G44U A57U G58A C66G | 0.518
C62U A70G | 0.997
A15G C34U A40U A69C | ≤ 0.5
U7C A14G A20C A57G | ≤ 0.5
C5A C27G U47C A70U | 0.578
C29U A43G C49A | 0.615
A15G U28C U35A G38A C46G C62U G67U | ≤ 0.5
G9A A21G C62U G63C A70C | 0.52

Variant | yeast fitness
G12A C22A C29U A69U | ≤ 0.5
C11G U26A | 0.583
U2G C60U C61A G67C | ≤ 0.5
A20G C24U G56A C66G | ≤ 0.5
G39A A42U | 0.767
A14G G25A A36G A42U G68C | 0.576
U16A U35C A45G G56C | 0.602
C55U C61G C62G | 0.629
C5U C34G C61U C66U | ≤ 0.5
A14G C31G A37G | ≤ 0.5
C49G G52A A57C | ≤ 0.5
U47A U53C | 0.7
U13A A45C C49A A65U | ≤ 0.5
C5U A21U U32G | ≤ 0.5
A40U C55U C61G | 0.507
A20U A40G | 0.903
G12A G39C | 0.896
A45U G50A U64C | 0.72
A57C C60U A69C | ≤ 0.5
C22G G48C G67C | ≤ 0.5
G6A G18C C49U C61G | ≤ 0.5
G9A A36U C46U | ≤ 0.5
C4A A14U A20C U28G A42G | ≤ 0.5
G6A G12A A20G C22G U26A G48C A65U | ≤ 0.5

Variant | yeast fitness
U3C C46G | 0.912
A45G U59C | 1.03
G50A C55U A65G | ≤ 0.5
U8C G17C U26C C34A A45C G48A | ≤ 0.5
G18A A70G | 0.646
C11U G52A A65U | 0.567
U2A G6C G38A | 0.592
G12C C34G | 0.696
G6C G23A C34G | ≤ 0.5
C5A G25A U28C C31U A40C A42G | ≤ 0.5
U26G U28A A43G C49U C61U G67A | ≤ 0.5
U32G C34A G38A A70G | ≤ 0.5
G10A G17C | 0.549
G12A U13C A15C C46G | ≤ 0.5
G52A A57C A65C | 0.647
C5G A20U A57U | ≤ 0.5
C11A G17C A36G G41C U53C C61A G68A | ≤ 0.5
C5U C30A | 0.889
G10C A20G C24U G38C G56C C66U | ≤ 0.5
U2C U19A U26C A45C G52C A70G | ≤ 0.5
U2C C4U G10C A57C | ≤ 0.5
C4U C22A A40C | ≤ 0.5
G44C U47C G58A | 0.766
G52C A57C G63C U64C | ≤ 0.5

Variant | yeast fitness
C4A U16A A43C C46U | ≤ 0.5
C24U C49G | 0.724
C24A C62A | 0.598
G10C A43C C49U A69U | ≤ 0.5
A37U U59C | 0.721
G25A C30G | 0.636
A20U C22U U47A | ≤ 0.5
C5A U19A A65C | 0.538
U2G G9C A20G A42C C46G C49U C62A A69C | ≤ 0.5
U19G G41C C66U | ≤ 0.5
U16C C29U A36U A40C C46U | ≤ 0.5
U8A U13A A20C A21U A42U | ≤ 0.5
C4A C5U C34U U64G | 0.576
U53A C55U | 0.545
C5G C11G A14U A15U C29A C60G | ≤ 0.5
U3A G38A | 0.787
C30A C46U C55U | 0.573
U16A A21U C30A G38A C55A A65C | ≤ 0.5
C27A A36G U53A A70G | ≤ 0.5
G6C A15U C60G C66U | ≤ 0.5
A14G C24U G56A | 0.813
G9C G10C C29G C46A C66U | ≤ 0.5
A14C C27G C46G C62U | ≤ 0.5
G25C C27G C30G C60A | ≤ 0.5

Variant | yeast fitness
U3A G6A A14U C33G | ≤ 0.5
G17A U26C C61U G67A | ≤ 0.5
A14C G23C A36U | 0.68
U3A C4U U32C U64C | 0.877
A15U C24A G25A U47C G52C A65U | ≤ 0.5
U7A U16A A21G C29G C34A A65U C66U | ≤ 0.5
U19C G58C C61U C66U | 0.529
G9A C31A U47A | ≤ 0.5
G12A C62U A70U | 0.695
U3A A21C C24G G68A | ≤ 0.5
C29A C31U A43C G44C A65U | ≤ 0.5
G41A C60G | 0.646
G9C C55G C66A | ≤ 0.5
A20U A42U A45G | 0.532
C29U U47G C49G A70G | ≤ 0.5
C5G C24U U26C C31U | 0.749
C30U C31U G41C A45G C49U C66U A69G | ≤ 0.5
C5U U13C C24G U26C A37G U54G C61G | 0.575
A40C A57G C61U | 0.573
C11U G68U | 0.898
G25A A45G G50C | 0.516
G23C G68A | 0.719
C29U U53A | 0.625
G44C C46U C62G | 0.787

Variant | yeast fitness
C5U C11A C24A U28G | 0.63
C4A G39C G44C G52C | 0.685
U8A G12A C33U A65U | 0.562
A15C G39A U64C A65G | ≤ 0.5
U2G C30U C46A | 0.692
C27G G58A | 0.698
U3A C22U U28A A37U G51C C66U | ≤ 0.5
C4G A21U U54G | 0.607
A14G C22A C27A C29U A42C G63C | ≤ 0.5
G12C U19A C27G C62A | ≤ 0.5
C30U G56A | 0.942
C27U G50C | 0.618
A20C C60U A69U | 0.617
A15U C29U C33U | ≤ 0.5
G17C G18C G44C U59A | ≤ 0.5
G44C C62U C66G | ≤ 0.5
A15G C30U C55U | ≤ 0.5
G17U C30A A43U C66U | ≤ 0.5
C30G G44C G51C A69U | ≤ 0.5
G12A U19C A21U G58C | 0.94
C24U G52A G56A | 0.703
C5U C11A G50C | 0.598
U13C C27U | 0.878
C11A C24G U47G G68C | ≤ 0.5

Variant | yeast fitness
U3C G48A G67C | 0.653
G17C U35G | 0.554
G39C C49A | 0.664
G12A C29A A42U A45U C61G | ≤ 0.5
C5A C11G G48C | ≤ 0.5
A43C A45G G58C | 0.685
A36G A42G C49G | ≤ 0.5
G9A C22A C60A | 0.705
C22A G23C C34U A36G A40U G67A | ≤ 0.5
G6C G17A C30U A42C G52C G63A A65U | ≤ 0.5
A15U A43U C62U | 0.611
C4G C5G U8C G23C C29U A45U C60U C62U A70C | ≤ 0.5
C22A G41A C46U C66U | 0.716
U16A G17C A43U A45C C46A C61U | ≤ 0.5
U7C U8A A20G C24G U64C | ≤ 0.5
C11U A40G G44C U53C C55A A65U | ≤ 0.5
U3C C22A G67A | 0.667
C4U G23C A40U A42G G58C | ≤ 0.5
U13A A21C A42G | 0.502
C29A A57G A65C | ≤ 0.5
C29A A37G U64A A70U | ≤ 0.5
G10A U19A A42G | ≤ 0.5
C31A C49U | 0.867
